What was measured:
[1] = Partition coefficient (logP); format: physicochemical; details: octanol/water
How it was run: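 Compound dissolved in 0.3 mL 1-octanol and shaken with 0.3 mL water by vortexing for 10 min. Phases separated by centrifugation. Each phase analysed by RP-18 HPLC with UV detection at 250 nm. P taken from the ratio of aqueous and organic peak areas.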

[2] = test system: P3HR-1; experiment: Cytotoxic concentration for inhibition of human lymphoblastoid P3HR-1 cell growth; format: functional
How it was run: (§1)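 P3HR-1 cells seeded at 2 × 10⁵ cells/mL and grown 7 days with compound at a range of concentrations. Cells counted on a particle counter. CC50 calculated as 50% inhibition of cell growth.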

[3] = Selectivity index as the ratio of CC50 value to that of EC50 value.; format: functional
How it was run: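 Selectivity index is CC50 (μM)/EC50 (μM). CC50 is for P3HR-1 growth over 7 days, read by cell count. EC50 is for EBV DNA synthesis in TPA-induced P3HR-1 cells over 7 days, read by slot blot.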

[4] = test system: Nucleic Acid; experiment: Effective concentration for the inhibition of Epstein-Barr virus EBV-DNA synthesis in human lymphoblastoid P3HR-1 cells; format: functional, cell-based; details: human gammaherpesvirus 4, P3HR-1
How it was run: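 P3HR-1 (EBV producer) cells in RPMI-1640 with 10% heat-inactivated FCS at 36.5 °C, seeded at 10⁶ cells/mL. TPA 20 ng/mL added to induce virus production. Compound given at a range of concentrations for 7 days. DNA extracted and 10 μg used for slot blot hybridization with a digoxigenin-labeled EBV BamHI-W probe, chemiluminescence and densitometry. EC50 obtained by regression against untreated cells.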

[5] = Selectivity as the ratio of CC50 value to that of EC50 value.; format: functional
How it was run: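 Ratio CC50/EC50, both in P3HR-1 cells over 7 days at varied concentrations. EC50: cells seeded at 10⁶ cells/mL, induced with TPA 20 ng/mL; EBV DNA in 10 μg total DNA by slot blot with digoxigenin-labeled BamHI-W probe, chemiluminescence and densitometry; regression against untreated cells. CC50: growth from 2 × 10⁵ cells/mL, cells counted with a particle counter.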

[6] = test system: P3HR-1; experiment: Cytotoxic concentration for the inhibition of P3HR-1 cell growth; format: functional; details: Homo sapiens; how it was run: as §1

CC(C)(C)c1cccc2c1OP(=O)(OC[C@H]1O[C@@H](n3cc(/C=C/Br)c(=O)[nH]c3=O)C[C@@H]1O)OC2 (stereo partly specified)
logP [1]: 2.9
CC50 [2]: 80 µM
SI [3]: 2.5
EC50 [4]: 32.5 µM

CC(=O)CCC(=O)O[C@H]1C[C@H](n2cc(/C=C/Br)c(=O)[nH]c2=O)O[C@@H]1COP1(=O)OCc2cccc(C)c2O1 (stereo partly specified)
logP [1]: 2.3
CC50 [2]: 152 µM
EC50 [4]: > 163 µM

COc1ccc2c(c1)COP(=O)(OC[C@H]1O[C@@H](n3cc(/C=C/Br)c(=O)[nH]c3=O)C[C@@H]1O)O2 (stereo partly specified)
logP [1]: 1.6
CC50 [2]: 137 µM
SI [3]: 41
EC50 [4]: 3.35 µM

Nc1nc2c(ncn2COCCO)c(=O)[nH]1 [ACYCLOVIR]
Selectivity [5]: 58
EC50 [4]: 6.75 µM
CC50 [6]: 392 µM

O=c1[nH]c(=O)n([C@H]2C[C@H](O)[C@@H](COP3(=O)OCc4cc(Cl)ccc4O3)O2)cc1/C=C/Br (stereo partly specified)
logP [1]: 1.8
CC50 [2]: 80 µM
SI [3]: 3.1
EC50 [4]: 25.8 µM

Cc1cccc2c1OP(=O)(OC[C@H]1O[C@@H](n3cc(/C=C/Br)c(=O)[nH]c3=O)C[C@@H]1OC(=O)[C@@H](N)C(C)C)OC2 (stereo partly specified)
logP [1]: -0.1
CC50 [2]: 47 µM
SI [3]: 0.6
EC50 [4]: 81.8 µM

CCC(C)[C@H](N)C(=O)O[C@H]1C[C@H](n2cc(/C=C/Br)c(=O)[nH]c2=O)O[C@@H]1COP1(=O)OCc2cccc(C)c2O1 (stereo partly specified)
logP [1]: -0.02
CC50 [2]: 78 µM
EC50 [4]: > 135 µM

Cc1cc(C)c2c(c1)COP(=O)(OC[C@H]1O[C@@H](n3cc(/C=C/Br)c(=O)[nH]c3=O)C[C@@H]1O)O2 (stereo partly specified)
logP [1]: 2.2
CC50 [2]: 143 µM
SI [3]: 9.9
EC50 [4]: 14.4 µM

CCC(C)[C@@H](N)C(=O)O[C@H]1C[C@H](n2cc(/C=C/Br)c(=O)[nH]c2=O)O[C@@H]1COP1(=O)OCc2cccc(C)c2O1 (stereo partly specified)
logP [1]: -0.02
CC50 [2]: 37 µM
EC50 [4]: > 135 µM

O=c1[nH]c(=O)n([C@H]2C[C@H](O)[C@@H](COP3(=O)OCc4ccccc4O3)O2)cc1/C=C/Br (stereo partly specified)
logP [1]: 1.5
CC50 [2]: 92 µM
SI [3]: 7.5
EC50 [4]: 12.3 µM

Cc1cccc2c1OP(=O)(OC[C@H]1O[C@@H](n3cc(/C=C/Br)c(=O)[nH]c3=O)C[C@@H]1OC(=O)[C@H](N)Cc1ccccc1)OC2 (stereo partly specified)
logP [1]: 0.5
CC50 [2]: 66 µM
SI [3]: 1.4
EC50 [4]: 46.5 µM

O=c1[nH]c(=O)n([C@H]2C[C@H](O)[C@@H](CO)O2)cc1/C=C/Br [BRIVUDINE]
logP [1]: 0.33
EC50 [4]: > 300 µM
CC50 [6]: 225 µM

CC(=O)O[C@H]1C[C@H](n2cc(/C=C/Br)c(=O)[nH]c2=O)O[C@@H]1COP1(=O)OCc2cccc(C)c2O1 (stereo partly specified)
logP [1]: 2.2
CC50 [2]: 109 µM

Cc1cccc2c1OP(=O)(OC[C@H]1O[C@@H](n3cc(/C=C/Br)c(=O)[nH]c3=O)C[C@@H]1OC(=O)[C@@H](N)Cc1ccccc1)OC2 (stereo partly specified)
logP [1]: 0.5
CC50 [2]: 35 µM
EC50 [4]: ≥ 129 µM

CCCCCCC(=O)O[C@H]1C[C@H](n2cc(/C=C/Br)c(=O)[nH]c2=O)O[C@@H]1COP1(=O)OCc2cccc(C)c2O1 (stereo partly specified)
logP [1]: 2.6
EC50 [4]: > 163 µM
CC50 [6]: > 326 µM

Cc1cccc2c1OP(=O)(OC[C@H]1O[C@@H](n3cc(/C=C/Br)c(=O)[nH]c3=O)C[C@@H]1OC(=O)[C@H](N)CC(C)C)OC2 (stereo partly specified)
logP [1]: 0.4
CC50 [2]: 65 µM
EC50 [4]: > 135 µM

CCCCCCCCCCC(=O)O[C@H]1C[C@H](n2cc(/C=C/Br)c(=O)[nH]c2=O)O[C@@H]1COP1(=O)OCc2cccc(C)c2O1 (stereo partly specified)
logP [1]: 2.8
EC50 [4]: > 149 µM
CC50 [6]: > 299 µM

Cc1cccc2c1OP(=O)(OC[C@H]1O[C@@H](n3cc(/C=C/Br)c(=O)[nH]c3=O)C[C@@H]1OC(=O)[C@@H](N)CC(C)C)OC2 (stereo partly specified)
logP [1]: 0.4
CC50 [2]: 45 µM
SI [3]: 2
EC50 [4]: 23 µM

Cc1cccc2c1OP(=O)(OC[C@H]1O[C@@H](n3cc(/C=C/Br)c(=O)[nH]c3=O)C[C@@H]1OC(=O)CC(C)C)OC2 (stereo partly specified)
logP [1]: 2.4
CC50 [2]: 104 µM
EC50 [4]: > 171 µM

Cc1cccc2c1OP(=O)(OC[C@H]1O[C@@H](n3cc(/C=C/Br)c(=O)[nH]c3=O)C[C@@H]1O)OC2 (stereo partly specified)
logP [1]: 1.9
CC50 [2]: 122 µM
SI [3]: 30
EC50 [4]: 4.11 µM

Cc1cccc2c1OP(=O)(OC[C@H]1O[C@@H](n3cc(/C=C/Br)c(=O)[nH]c3=O)C[C@@H]1OC(=O)CN)OC2 (stereo partly specified)
logP [1]: -0.8
CC50 [2]: 93 µM
SI [3]: 2.1
EC50 [4]: 43.5 µM

Cc1cccc2c1OP(=O)(OC[C@H]1O[C@@H](n3cc(/C=C/Br)c(=O)[nH]c3=O)C[C@@H]1OC(=O)[C@H]1CCCN1)OC2 (stereo partly specified)
logP [1]: -0.4
CC50 [2]: 38 µM
EC50 [4]: ≥ 138 µM

Cc1cccc2c1OP(=O)(OC[C@H]1O[C@@H](n3cc(/C=C/Br)c(=O)[nH]c3=O)C[C@@H]1OC(=O)[C@@H]1CCCN1)OC2 (stereo partly specified)
logP [1]: -0.4
CC50 [2]: 36 µM
EC50 [4]: ≥ 138 µM

Cc1cccc2c1OP(=O)(OC[C@H]1O[C@@H](n3cc(/C=C/Br)c(=O)[nH]c3=O)C[C@@H]1OC(=O)[C@H](N)C(C)C)OC2 (stereo partly specified)
logP [1]: -0.1
CC50 [2]: 80 µM
EC50 [4]: > 137 µM

— ChEMBL document CHEMBL1135649, “CycloSal-BVDUMP pronucleotides: how to convert an antiviral-inactive nucleoside analogue into a bioactive compound against EBV” (J Med Chem, 2002)
